Laboratory results taken from the array DNA melting data of Ke et al. (doi:10.1101/2024.01.08.574731).

Legend:
[1] = folding enthalpy; higher = less favourable; fluorescence melt of hairpins on a sequencing array, two-state fit; conditions: sodium 0.088 M
Procedure, shortened: (§1)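 Library hairpins on a sequenced MiSeq flow cell carried annealed Cy3 and quencher oligos, and their Cy3 fluorescence was imaged in 50 mM Na-HEPES pH 8.0 with 25 mM NaCl, in 2.5 °C steps up to 60 °C. Signals were normalised to Cy3 before quenching and to control constructs. Melting temperature and folding enthalpy were obtained from bootstrapped two-state fits, combined by inverse-variance weighting across four replicates, and the fitted temperatures were then raised by 9.35 °C to match UV melts.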

[2] = melting temperature; fluorescence melt of hairpins on a sequencing array, two-state fit, raised by 9.35 °C to match UV melts; conditions: sodium 0.088 M
Procedure, shortened: as §1

Row | Sequence | folding enthalpy [1] | Tm [2]
1 | GATCCCCTTGGGATC ((((((...)))))) | -37.4 kcal/mol | 63.6 °C
2 | GATCTCAAAGGAGATC ((((((....)))))) | -33.4 kcal/mol | 48.2 °C
3 | GTACAGCGAAAGCTATAC (((.(((....))).))) | -18 kcal/mol | 36.9 °C
4 | GTCCAGGGAAACCTAGAC (((.(((....))).))) | -19 kcal/mol | 33.3 °C
5 | GATCAAATGATTGATC ((((((....)))))) | -26.2 kcal/mol | 35.8 °C
6 | GATGGCGAAAGCCTATC ((((((....))).))) | -12.7 kcal/mol | 44.3 °C
7 | GATGGCCGAAAGGCATC (((.(((....)))))) | -14.6 kcal/mol | 49.9 °C
8 | GTAAGGCGAAAGCCATAC (((.(((....))).))) | -15.3 kcal/mol | 44.8 °C
9 | GAGACGGGAAACCGTCCC (.(((((....))))).) | -11.5 kcal/mol | 43.8 °C
10 | GTTGGTGGAAACGCTAAC (((.(.(....).).))) | -14 kcal/mol | 30.7 °C
11 | TAACCGAAAGGTTA (((((....))))) | -15.2 kcal/mol | 56.7 °C
12 | GGCAGACCGAAAGGTGCC (((..(((....)))))) | -35 kcal/mol | 55.4 °C
13 | CGGTCGGAAACGAGACCG ((((((....)))..))) | -38.6 kcal/mol | 49.9 °C
14 | GATCCTATGGAGGATC ((((((....)))))) | -35.2 kcal/mol | 50.6 °C
15 | CGGTCGGAAACGATTCCG ((((((....)))..))) | -19.8 kcal/mol | 43.9 °C
16 | GTTTGTGGAAACATAAAC ((((.((....)).)))) | -22.8 kcal/mol | 39.6 °C
17 | GATCCTGAGTAGGATC ((((((....)))))) | -37.9 kcal/mol | 50.9 °C
18 | GTGACAGGAAACTGTTGC (..((((....))))..) | -20.8 kcal/mol | 37.3 °C
19 | GCGATGATCGC ((((...)))) | -22.3 kcal/mol | 46 °C
20 | GACTTCCGAAAGGAGTC (((.(((....)))))) | -24.8 kcal/mol | 46.4 °C
21 | GGCTCGGCGAAAGCCGCC (((..(((....)))))) | -8.18 kcal/mol | 43 °C
22 | GTAGAGACGAAAGTCTAC (((..(((....)))))) | -11.7 kcal/mol | 36 °C
23 | GCACTCGGAAACGAGCAC (..((((....))))..) | -11.7 kcal/mol | 29.3 °C

Row | Sequence | folding enthalpy [1] | Tm [2]
24 | GTCTGCGAAAGCACGGAC ((((((....)))..))) | -15.2 kcal/mol | 38.9 °C
25 | GCAAGCGAAAGCTTATGC ((((((....)))..))) | -14.7 kcal/mol | 39.8 °C
26 | GTAGTCGGAAACGACTAC (((((((....))))))) | -41.2 kcal/mol | 64.8 °C
27 | GATCGTGCTCACGATC ((((((....)))))) | -48.2 kcal/mol | 58.9 °C
28 | GGTTGAGGAAACTCAGTC (..((((....))))..) | -14.5 kcal/mol | 30.9 °C
29 | GTTAGTGCGAAAGCAAAC (((..(((....)))))) | -10.6 kcal/mol | 28.3 °C
30 | GAATCCGAAAGGAATTC ((((((....))).))) | -23.6 kcal/mol | 39.7 °C
31 | GTCCCCGAAAGGGTGAC ((((((....))).))) | -22.6 kcal/mol | 53.3 °C
32 | GTTTGCGGAAACGTAAGC (.((.((....)).)).) | -22 kcal/mol | 33 °C
33 | GTGAGGACGAAAGTCCAC (((..(((....)))))) | -13.9 kcal/mol | 47.9 °C
34 | GGGTGAGGAAACTCGTCC ((..(((....)))..)) | -28.5 kcal/mol | 34.3 °C
35 | CGTAACGGAAACGTGACG (((.(((....))).))) | -47 kcal/mol | 49.6 °C
36 | GCAGTAGCGAAAGCTTGC (((..(((....)))))) | -17.8 kcal/mol | 45 °C
37 | GGAGCACGAAAGTGATCC (((.(((....))).))) | -38.3 kcal/mol | 66.2 °C
38 | CGTCACCGGAAACGGACG (((..(((....)))))) | -21.6 kcal/mol | 36.4 °C
39 | GACGCCCCGAAAGGGGTC (((..(((....)))))) | -7.73 kcal/mol | 40.2 °C
40 | GCCCACCCGAAAGGGGGC (((..(((....)))))) | -17.6 kcal/mol | 58.4 °C
41 | GGACAACGAAAGTTATCC (((.(((....))).))) | -29.4 kcal/mol | 40 °C
42 | GCGTCTAAACGC ((((....)))) | -23 kcal/mol | 54.4 °C
43 | GCAGGAGGAAACTCCCGC ((.((((....)))).)) | -24.1 kcal/mol | 45.8 °C
44 | GTCTGCGAAAGCAAGGAC ((((((....)))..))) | -17.5 kcal/mol | 43.2 °C
45 | GATCTGTGCCCAGATC ((((((....)))))) | -30.6 kcal/mol | 49 °C
46 | CAACAGAAATGTTG (((((....))))) | -22.1 kcal/mol | 40.8 °C
